Active and inactive are the calls of the source. No cut-off for these calls is given here.
Columns and labels:
[1] = target: T1, Coagulation factor XII (Homo sapiens) (UniProt P00748); test: Inhibition of human coagulation factor XIIA using Boc-Gln-Gly-Arg-AMC as fluorogenic substrate at 100 nM measured at 1 min interval for 1 hr by fluorometric assay relative to control
T1 sequence (whole entry): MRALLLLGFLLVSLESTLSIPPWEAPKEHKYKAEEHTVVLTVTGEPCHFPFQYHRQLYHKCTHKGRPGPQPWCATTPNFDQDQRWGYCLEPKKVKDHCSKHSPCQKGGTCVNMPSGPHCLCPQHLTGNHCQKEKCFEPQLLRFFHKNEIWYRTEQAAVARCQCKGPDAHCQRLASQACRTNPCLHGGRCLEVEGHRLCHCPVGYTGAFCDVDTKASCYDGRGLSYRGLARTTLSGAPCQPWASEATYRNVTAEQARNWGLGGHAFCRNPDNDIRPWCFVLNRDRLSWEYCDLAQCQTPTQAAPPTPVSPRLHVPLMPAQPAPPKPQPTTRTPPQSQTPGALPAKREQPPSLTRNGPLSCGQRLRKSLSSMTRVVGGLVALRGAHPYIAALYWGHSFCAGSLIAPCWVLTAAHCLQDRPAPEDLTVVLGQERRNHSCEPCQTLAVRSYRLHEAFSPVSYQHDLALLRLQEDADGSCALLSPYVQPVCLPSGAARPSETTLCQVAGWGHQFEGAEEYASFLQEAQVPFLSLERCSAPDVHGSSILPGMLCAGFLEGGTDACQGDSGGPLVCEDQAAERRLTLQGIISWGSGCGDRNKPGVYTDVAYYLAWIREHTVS
Summary of the method: (§1)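 Screening of crude microscale amide-coupling products. Conversion was measured by 1H NMR and product content normalised to 76 µmol/L in DMSO, then tested at 1 µM and 100 nM in the fluorogenic FXIIa or thrombin assay. A 0-conversion reaction served as blank. Percent inhibition is from triplicates.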

[2] = target: T1, Coagulation factor XII (Homo sapiens); test: Inhibition of human coagulation factor XIIA in presence of Boc-Gln-Gly-Arg-AMC as fluorogenic substrate at 1 uM measured at 1 min interval for 1 hr by fluorometric assay relative to control; summary of the method: as §1
[3] = test system: Blood; test: Anticoagulant activity in human blood assessed as increase in activated partial thromboplastin time at 300 uM incubated for 1 min by aPTT reagent based assay relative to control; type: functional
Summary of the method: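 Compounds were tested at 300 µM, and the increase was expressed relative to DMSO. The doubling concentration (EC2×) is the concentration prolonging aPTT twofold. At least triplicate, mean ± SD.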

[4] = target: T2, Coagulation factor XII (Homo sapiens, UniProt P00748); test: Inhibition of human coagulation factor XIIA using Boc-Gln-Gly-Arg-AMC as fluorogenic substrate measured at 1 min interval for 1 hr by fluorometric assay
T2 sequence (P00748 whole entry): T1 sequence (whole entry)

[5] = target: T3, Prothrombin (Homo sapiens, UniProt P00734); test: Inhibition of human coagulation factor alpha-thrombin using Boc-Val-Pro-Arg-AMC as fluorogenic substrate measured at 1 min interval for 1 hr by fluorometric assay
[6] = target: T1, Coagulation factor XII (Homo sapiens); test: Binding affinity to human plasma coagulation factor XIIA assessed as compound-adduct formation by measuring change in molecular mass at molar ratio of 1:20 measured after 4 mins by SEC/ESI-TOF mass spectra analysis; type: cell-free
Summary of the method: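 β-FXIIa incubated with inhibitor at a 1:20 molar ratio, then size-exclusion chromatography coupled to ESI-MS to measure the mass of enzyme–inhibitor complexes. Further runs checked complex stability to probe reversibility.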

[7] = target: T4, Coagulation factor X (Homo sapiens, UniProt P00742); test: Inhibition of human coagulation factor Xa using Boc-Ile-Glu-Gly-Arg-AMC as fluorogenic substrate measured at 1 min interval for 1 hr by fluorometric assay
T4 sequence (P00742 41-179 limits assumed): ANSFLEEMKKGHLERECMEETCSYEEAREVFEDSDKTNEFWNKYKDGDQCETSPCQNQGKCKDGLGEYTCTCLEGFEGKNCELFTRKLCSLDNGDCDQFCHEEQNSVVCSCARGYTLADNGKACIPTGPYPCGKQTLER
T4 sequence (P00742 235-488 limits assumed): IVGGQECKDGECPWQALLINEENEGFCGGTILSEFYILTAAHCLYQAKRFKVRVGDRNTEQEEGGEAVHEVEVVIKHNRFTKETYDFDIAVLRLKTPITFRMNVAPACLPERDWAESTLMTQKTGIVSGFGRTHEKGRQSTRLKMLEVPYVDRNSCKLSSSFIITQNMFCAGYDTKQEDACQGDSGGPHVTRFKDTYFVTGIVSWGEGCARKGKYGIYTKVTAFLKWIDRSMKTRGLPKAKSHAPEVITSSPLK

[8] = Inhibition of porcine trypsin using Z-Gly-Gly-Arg-AMC as fluorogenic substrate measured at 1 min interval for 1 hr by fluorometric assay; parameters: species or system Sus scrofa
[9] = test system: Blood; test: Effect on blood coagulation in human blood assessed as increase in prothrombin time at 300 uM incubated for 3 mins followed by CaCl2 addition by PT reagent based assay relative to control; type: ADME, tissue-based; conditions: 0.05 h
Summary of the method: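 Clotting was started with PT reagent already containing CaCl2, prewarmed to 37 °C, and clotting time was recorded. Increase is given relative to DMSO; at least triplicate, mean ± SD.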

[10] = target: T3, Prothrombin; test: Inhibition of human coagulation factor thrombin using Boc-Val-Pro-Arg-AMC as fluorogenic substrate at 100 nM measured at 1 min interval for 1 hr by fluorometric assay relative to control; summary of the method: as §1
[11] = target: T1, Coagulation factor XII (Homo sapiens); test: […] inhibition of human coagulation factor XIIA using Boc-Gln-Gly-Arg-AMC as fluorogenic substrate measured every 87 sec for 180 mins by time-dependent fluorescence assay
Summary of the method: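 Fluorescence (ex 355/em 460 nm) was read at once, every 87 s, for up to 180 min. IC50 was computed at each time point and plotted against time.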

[12] = test system: Plasma; test: Anticoagulant activity in human platelet-rich plasma assessed as reduction in TF-induced thrombin generation by measuring Tmax of clotting time at 1 uM preincubated for 15 mins followed by TF addition by Z-Gly-Gly-Arg-AMC substrate based calibrated automated thrombography (reference value: 8.1 +/- 0.6 min); type: functional, cell-free
Summary of the method: (§2)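 Tissue-factor-triggered homogeneous thrombin generation followed by fluorogenic substrate cleavage. Read-outs: clotting time (T1/2), peak amplitude (Amax, AU/L), time to peak (Tmax) and ETP (AU·min/L). DMSO and buffer served as controls. n = 3, mean ± SD.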

[13] = test system: Plasma; test: Anticoagulant activity in human platelet-rich plasma assessed as reduction in TF-induced thrombin generation by measuring half life of clotting time at 1 uM preincubated for 15 mins followed by TF addition by Z-Gly-Gly-Arg-AMC substrate based calibrated automated thrombography (Rvb= 3 +/- 0.5 min); type: functional, cell-free; summary of the method: as §2
[14] = test system: Plasma; test: Anticoagulant activity in human platelet-rich plasma assessed as reduction in TF-induced thrombin generation by measuring endogenous thrombin potential at 1 uM preincubated for 15 mins followed by TF addition by Z-Gly-Gly-Arg-AMC substrate based calibrated automated thrombography (reference value: 1203 +/- 44 AU.min/L); type: functional; conditions: 0.25 h; summary of the method: as §2
[15] = target: T4, Coagulation factor X; test: Inhibition of human coagulation factor Xa using Boc-Ile-Glu-Gly-Arg-AMC as fluorogenic substrate at 1 uM measured at 1 min interval for 1 hr by fluorometric assay relative to control
[16] = test system: Plasma; test: Anticoagulant activity in human platelet-rich plasma assessed as reduction in TF-induced thrombin generation by measuring amplitude of thrombin peak at 1 uM preincubated for 15 mins followed by TF addition by Z-Gly-Gly-Arg-AMC substrate based calibrated automated thrombography (reference value: 63 +/- 3.7 AU/L); type: functional; conditions: 0.25 h; summary of the method: as §2
[17] = target: Plasma kallikrein (Homo sapiens, UniProt P03952); test: Inhibition of human kallikrein using Mes-dArg-Pro-Arg-AMC as fluorogenic substrate measured at 1 min interval for 1 hr by fluorometric assay
Sequence of Plasma kallikrein (P03952 20-390 limits assumed): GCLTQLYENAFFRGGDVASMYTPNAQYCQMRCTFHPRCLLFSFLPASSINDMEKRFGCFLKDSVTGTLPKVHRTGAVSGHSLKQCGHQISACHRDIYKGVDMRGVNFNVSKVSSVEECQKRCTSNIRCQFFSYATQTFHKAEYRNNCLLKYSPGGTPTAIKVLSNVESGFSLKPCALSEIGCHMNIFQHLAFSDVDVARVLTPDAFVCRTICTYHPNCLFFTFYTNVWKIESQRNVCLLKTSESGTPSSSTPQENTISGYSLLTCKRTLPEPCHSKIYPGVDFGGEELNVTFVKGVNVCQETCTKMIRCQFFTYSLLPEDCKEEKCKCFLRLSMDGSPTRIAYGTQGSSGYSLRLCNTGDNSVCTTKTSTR
Sequence of Plasma kallikrein (P03952 391-638 limits assumed): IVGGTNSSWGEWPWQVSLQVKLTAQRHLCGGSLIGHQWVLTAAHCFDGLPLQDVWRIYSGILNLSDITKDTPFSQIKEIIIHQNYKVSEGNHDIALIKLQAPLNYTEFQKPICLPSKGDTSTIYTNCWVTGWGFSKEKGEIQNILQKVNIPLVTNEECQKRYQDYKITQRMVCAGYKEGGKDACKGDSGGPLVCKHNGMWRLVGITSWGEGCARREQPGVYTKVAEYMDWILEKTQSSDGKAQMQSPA

[18] = target: Coagulation factor XI (Homo sapiens, UniProt P03951); test: Inhibition of human coagulation factor XIA using Mes-dArg-Pro-Arg-AMC as fluorogenic substrate measured at 1 min interval for 1 hr by fluorometric assay
Sequence of Coagulation factor XI (P03951 19-387 limits assumed): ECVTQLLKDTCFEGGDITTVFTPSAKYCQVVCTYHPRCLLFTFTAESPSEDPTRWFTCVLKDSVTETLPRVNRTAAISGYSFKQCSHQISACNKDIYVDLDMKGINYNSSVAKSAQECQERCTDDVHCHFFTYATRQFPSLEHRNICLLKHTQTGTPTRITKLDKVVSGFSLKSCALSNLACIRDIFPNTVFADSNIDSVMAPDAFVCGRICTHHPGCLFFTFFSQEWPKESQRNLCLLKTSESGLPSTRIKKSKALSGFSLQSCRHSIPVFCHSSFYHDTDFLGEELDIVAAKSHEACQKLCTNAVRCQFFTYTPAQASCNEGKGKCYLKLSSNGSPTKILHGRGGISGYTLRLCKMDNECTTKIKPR
Sequence of Coagulation factor XI (P03951 388-625 limits assumed): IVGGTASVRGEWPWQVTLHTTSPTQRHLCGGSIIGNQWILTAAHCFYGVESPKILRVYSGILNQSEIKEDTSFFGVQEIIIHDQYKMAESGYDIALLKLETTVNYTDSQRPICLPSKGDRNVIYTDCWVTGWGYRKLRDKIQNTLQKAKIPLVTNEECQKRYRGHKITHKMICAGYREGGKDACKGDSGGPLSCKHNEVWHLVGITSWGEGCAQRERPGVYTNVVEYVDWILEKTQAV

[19] = target: T5, Urokinase-type plasminogen activator (Homo sapiens, UniProt P00749); test: Inhibition of human uPA using Tos-Gly-Pro-Arg-AMC as fluorogenic substrate at 5 uM measured at 1 min interval for 1 hr by fluorometric assay relative to control
[20] = species: Homo sapiens; test: Selectivity index, ratio of IC50 for inhibition of human coagulation factor alpha-thrombin using Boc-Val-Pro-Arg-AMC as fluorogenic substrate to IC50 for inhibition of human coagulation factor XIIA using Boc-Gln-Gly-Arg-AMC as fluorogenic substrate incubated for 1 hr by fluorometric assay
[21] = target: Plasminogen (Homo sapiens, UniProt P00747); test: Inhibition of human plasmin using Mes-dArg-Phe-Arg-AMC as fluorogenic substrate measured at 1 min interval for 1 hr by fluorometric assay
Sequence of Plasminogen (P00747 97-580 limits assumed): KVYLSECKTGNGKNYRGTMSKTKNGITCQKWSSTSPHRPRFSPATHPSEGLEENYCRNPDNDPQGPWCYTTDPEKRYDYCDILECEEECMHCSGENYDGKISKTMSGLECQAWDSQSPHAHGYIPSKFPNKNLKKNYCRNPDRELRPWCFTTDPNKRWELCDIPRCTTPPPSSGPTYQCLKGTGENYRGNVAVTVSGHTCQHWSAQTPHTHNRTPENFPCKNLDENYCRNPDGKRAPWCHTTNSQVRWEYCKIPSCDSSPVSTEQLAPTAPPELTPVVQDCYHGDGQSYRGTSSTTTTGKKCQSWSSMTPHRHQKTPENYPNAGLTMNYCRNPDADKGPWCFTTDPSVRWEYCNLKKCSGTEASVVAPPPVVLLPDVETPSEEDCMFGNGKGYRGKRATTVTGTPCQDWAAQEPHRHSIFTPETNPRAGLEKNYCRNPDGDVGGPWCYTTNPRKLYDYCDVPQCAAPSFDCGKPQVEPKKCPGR
Sequence of Plasminogen (P00747 581-810 limits assumed): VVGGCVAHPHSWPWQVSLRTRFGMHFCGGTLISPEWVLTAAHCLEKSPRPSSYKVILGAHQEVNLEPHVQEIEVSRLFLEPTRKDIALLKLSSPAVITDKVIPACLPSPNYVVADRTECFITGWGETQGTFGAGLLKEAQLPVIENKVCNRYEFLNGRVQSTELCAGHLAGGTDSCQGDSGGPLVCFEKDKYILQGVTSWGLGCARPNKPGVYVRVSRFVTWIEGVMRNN

[22] = target: T3, Prothrombin; test: Inhibition of human coagulation factor alpha-thrombin at 33 uM using Boc-Val-Pro-Arg-AMC as fluorogenic substrate measured at 1 min interval for 1 hr by fluorometric assay relative to control
[23] = target: T5, Urokinase-type plasminogen activator; test: Inhibition of human uPA using Tos-Gly-Pro-Arg-AMC as fluorogenic substrate measured at 1 min interval for 1 hr by fluorometric assay
[24] = test system: Plasma; test: Anticoagulant activity in human platelet-rich plasma assessed as reduction in TF-induced thrombin generation by measuring amplitude of thrombin peak at 100 uM preincubated for 15 mins followed by TF addition by Z-Gly-Gly-Arg-AMC substrate based calibrated automated thrombography (reference value: 63 +/- 3.7 AU/L); type: functional; conditions: 0.25 h; summary of the method: as §2
[25] = test system: Plasma; test: Anticoagulant activity in human platelet-rich plasma assessed as reduction in TF-induced thrombin generation by measuring Tmax of clotting time at 100 uM preincubated for 15 mins followed by TF addition by Z-Gly-Gly-Arg-AMC substrate based calibrated automated thrombography (reference value: 8.1 +/- 0.6 min); type: functional, cell-free; summary of the method: as §2
[26] = test system: Plasma; test: Anticoagulant activity in human platelet-rich plasma assessed as reduction in TF-induced thrombin generation by measuring endogenous thrombin potential at 100 uM preincubated for 15 mins followed by TF addition by Z-Gly-Gly-Arg-AMC substrate based calibrated automated thrombography (reference value: 1203 +/- 44 AU.min/L); type: functional; conditions: 0.25 h; summary of the method: as §2
[27] = test system: Plasma; test: Anticoagulant activity in human platelet-rich plasma assessed as reduction in TF-induced thrombin generation by measuring half life of clotting time at 100 uM preincubated for 15 mins followed by TF addition by Z-Gly-Gly-Arg-AMC substrate based calibrated automated thrombography (Rvb= 3 +/- 0.5 min); type: functional, cell-free; summary of the method: as §2
[28] = test system: HepG2; test: Cytotoxicity against human HepG2 cells assessed as reduction in cell viability at 100 uM incubated for 48 hrs by alamar blue assay relative to control; type: cell-based; conditions: hepg2, 48 h
[29] = target: T3, Prothrombin; test: Inhibition of human coagulation factor alpha-thrombin using Boc-Val-Pro-Arg-AMC as fluorogenic substrate at 2 uM measured at 1 min interval for 1 hr by fluorometric assay relative to control
[30] = test system: CCF-STTG1; test: Cytotoxicity against human CCF-STTG1 cells assessed as reduction in cell viability at 100 uM incubated for 48 hrs by alamar blue assay relative to control; type: cell-based; conditions: ccf-sttg1, 48 h
[31] = test system: Plasma; test: Antiplatelet activity in […] assessed as inhibition of MDA-MB-231-induced platelet aggregation at 0.1 to 10 uM by light transmission aggregometry; type: functional; conditions: Homo sapiens, dose 0.1-10 µM

Nc1nc(-c2ccccn2)nn1C(=O)[C@H]1CCCc2ccccc21
inhibition [1]: 70%
inhibition [2]: 96%
Activity [3]: 67%
IC50 [4]: 0.134 µM
IC50 [5]: 0.421 µM
Activity [6]: 158 Da
IC50 [7]: > 5 µM
IC50 [8]: > 5 µM
Activity [9]: 7%
inhibition [10]: 6%

Cn1c(CNc2ccc(C(=N)N)cc2)nc2cc(C(=O)N(CCC(=O)O)c3ccccn3)ccc21 [DABIGATRAN]
inhibition [11]: inactive
Tmax [12]: 25.5 min
inhibition [2]: -1%
Activity [3]: 252%
T1/2 [13]: 15.2 min
Activity [14]: 678 AU.min/L
Ki [8]: 0.05 µM
inhibition [15]: 34%
Activity [16]: 72.4 AU/L

Nc1nc(-c2ccccn2)nn1C(=O)Cc1ccccc1I
inhibition [1]: 47%
IC50 [17]: > 5 µM
IC50 [18]: > 5 µM
inhibition [19]: 41%
Ratio IC50 [20]: 29
inhibition [2]: 89%
Activity [3]: 92%
IC50 [4]: 0.062 µM
IC50 [5]: 1.82 µM
IC50 [7]: > 5 µM
IC50 [21]: > 5 µM
Activity [9]: 6%
inhibition [10]: 2%

O=C(NC[C@H]1CN(c2ccc(N3CCOCC3=O)cc2)C(=O)O1)c1ccc(Cl)s1 [RIVAROXABAN]
inhibition [22]: 55%
inhibition [11]: inactive
inhibition [2]: -3%
Activity [3]: 335%
IC50 [4]: > 33 µM
IC50 [8]: > 5 µM
Activity [9]: 1302%

Cc1ccc(C(=O)n2nc(-c3ccccn3)nc2N)cc1C
IC50 [17]: > 5 µM
IC50 [23]: 2.94 µM
IC50 [18]: > 5 µM
Activity [24]: 16.9 AU/L
inhibition [2]: 92%
Tmax [25]: 8.8 min
Activity [26]: 370 AU.min/L
Activity [3]: 227%
T1/2 [27]: 3.8 min
IC50 [4]: 0.091 µM
IC50 [5]: 0.057 µM
IC50 [7]: > 5 µM
IC50 [21]: 25.8 µM
IC50 [8]: > 5 µM
Activity [9]: 48%

Nc1nc(-c2ccccn2)nn1C(=O)c1ccc(NC(=O)c2ccccc2)cc1
Ratio IC50 [20]: > 18
inhibition [2]: 89%
Activity [28]: 13%
Activity [3]: 35%
IC50 [4]: 0.109 µM
inhibition [29]: 38%
Activity [30]: 35%
Activity [6]: 223 Da
IC50 [7]: > 5 µM
inhibition [31]: inactive
IC50 [8]: > 5 µM
Activity [9]: 2%

— ChEMBL document CHEMBL4673255, “Acylated 1H-1,2,4-Triazol-5-amines Targeting Human Coagulation Factor XIIa and Thrombin: Conventional and Microscale Synthesis, Anticoagulant Properties, and Mechanism of Action” (J Med Chem, 2020)
